Columns and labels:
Assay type in all cases: functional, cell-based
MCF7 = test: Cytotoxicity against human MCF7 cells assessed as growth inhibition after 48 hrs by MTS assay; conditions: MCF7, 48 h
Method in brief: (§1)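 Cell lines from ATCC, grown in RPMI-1640 or DMEM with 10% FBS at 37 °C, 5% CO2. Cells seeded, incubated 12 h at 37 °C, then screened at 40 μM for 48 h with MTS read-out. Where growth inhibition reached 50%, retested at 0.064, 0.32, 1.6, 8 and 40 μM in triplicate. Cisplatin and paclitaxel were positive controls. IC50 by Reed and Muench method.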

RAW264.7 = test: Inhibition of nitric oxide production in LPS-stimulated mouse RAW264.7 cells after 18 hrs by griess reagent based plate reader analysis; conditions: RAW264.7, 18 h
Method in brief: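 RAW264.7 macrophages seeded at 2 × 10^5 cells/well. Treated with serial dilutions (top concentration 25 μM), then stimulated with LPS 1 μg/mL for 18 h. Supernatant NO measured with Griess reagents, absorbance 550 nm. MG-132 was the positive control. Viability was checked in parallel by MTT (595 nm) to exclude cytotoxic interference.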

HL-60 = test: Cytotoxicity against human HL60 cells assessed as growth inhibition after 48 hrs by MTS assay; conditions: HL-60, 48 h; method in brief: as §1
A549 = test: Cytotoxicity against human A549 cells assessed as growth inhibition after 48 hrs by MTS assay; conditions: A549, 48 h; method in brief: as §1
SMMC-7721 = test: Cytotoxicity against human SMMC7721 cells assessed as growth inhibition after 48 hrs by MTS assay; conditions: SMMC-7721, 48 h; method in brief: as §1
SW480 = test: Cytotoxicity against human SW480 cells assessed as growth inhibition after 48 hrs by MTS assay; conditions: SW480, 48 h; method in brief: as §1

Row | SMILES | IC50 (MCF7) | IC50 (RAW264.7) | IC50 (HL-60) | IC50 (A549) | IC50 (SMMC-7721) | IC50 (SW480)
1 | C=C1C(=O)[C@]23[C@H](O)[C@H]1[C@@H](O)C[C@H]2[C@]1(C)CCC[C@](C)(CO)[C@H]1C[C@H]3OC(C)=O | > 10 µM | 16.8 µM | > 10 µM | > 10 µM | > 10 µM | 6.9 µM
2 | C=C1C(=O)[C@@]23[C@H](O)C[C@@H]4[C@@](C)(CO)CCC[C@@]4(C)[C@@H]2C[C@H](O)[C@@H]1[C@H]3OC(C)=O | > 10 µM | 16.5 µM | > 10 µM | > 10 µM | > 10 µM | 8.6 µM
3 | C=C1C(=O)[C@]23[C@H](O)[C@H]1[C@@H](O)C[C@H]2[C@]1(C)CCC[C@](C)(COC(C)=O)[C@H]1C[C@H]3OC(C)=O | 1.6 µM | 5 µM | 2.9 µM | 2.7 µM | 3.5 µM | 0.9 µM
4 | C=C1C(=O)[C@]23C[C@H]1[C@@H](O)C[C@H]2[C@]1(C)CCC[C@](C)(CO)[C@H]1C[C@H]3O | 4.9 µM | 3.5 µM | 3.6 µM | 4.4 µM | 4 µM | 1.4 µM
5 | C=C1[C@H]2[C@@H](O)[C@@]3([C@H](O)C[C@@H]4[C@@](C)(CO)CCC[C@@]4(C)[C@@H]3C[C@@H]2O)[C@@H]1O | > 10 µM |  | > 10 µM | > 10 µM | > 10 µM | > 10 µM
6 | C=C1C(=O)[C@@]23[C@H](O)C[C@@H]4C(C)(C)[C@H](O)CC[C@@]4(C)[C@@H]2[C@@H](O)[C@H](O)[C@@H]1[C@H]3O | > 10 µM |  | > 10 µM | > 10 µM | > 10 µM | > 10 µM
7 | C=C1C(=O)[C@@]23[C@H](O)C[C@@H]4[C@@](C)(CO)[C@H](O)CC[C@@]4(C)[C@@H]2C[C@H](O)[C@@H]1[C@H]3O | > 10 µM |  | > 10 µM | > 10 µM | > 10 µM | > 10 µM
8 | C=C1[C@@H]2CC[C@H]3[C@]4(C)CCC(=O)[C@](C)(CO)[C@H]4CC[C@]3(C2)[C@@H]1O | > 10 µM |  | > 10 µM | > 10 µM | > 10 µM | > 10 µM
9 | C=C1C(=O)[C@@]23CC[C@@H]4[C@@](C)(CO)[C@H](O)CC[C@@]4(C)[C@@H]2C[C@H](O)[C@@H]1C3 | 4.8 µM | 4.7 µM | 4.1 µM | 3.7 µM | 4.1 µM | 2.7 µM
10 | C=C1C(=O)[C@@]23C[C@H](O)[C@@H]4C(C)(C)CCC[C@@]4(C)[C@@H]2[C@@H](O)C[C@@H]1[C@H]3O | 3.7 µM | 2.5 µM | 4.8 µM | 5.1 µM | 5.1 µM | 2.3 µM
11 | C=C1C(=O)[C@@]23CC(=O)[C@@H]4C(C)(C)CCC[C@@]4(C)[C@@H]2[C@@H](O)C[C@@H]1[C@H]3O | 1.6 µM | 1.1 µM | 3.1 µM | 1 µM | 0.8 µM | 1 µM
12 | C=C1C(=O)[C@@]23CC[C@H]4[C@@](C)(CCC[C@]4(C)C=O)[C@@H]2C[C@H](O)[C@@H]1[C@H]3O | 1.7 µM | 1.9 µM | 3.2 µM | 0.9 µM | 1.4 µM | 1 µM
13 | C=C1[C@H]2C[C@@]3(CC[C@@H]4[C@@](C)(CO)CCC[C@@]4(C)[C@@H]3C[C@@H]2O)[C@@H]1O | > 10 µM | 23.9 µM | > 10 µM | > 10 µM | > 10 µM | > 10 µM
14 | C=C1C(=O)[C@@]23[C@H](O)C[C@@H]4[C@@](C)(CO)CCC[C@@]4(CO)[C@@H]2C[C@H](O)[C@@H]1[C@H]3O | > 10 µM |  | > 10 µM | > 10 µM | > 10 µM | > 10 µM
15 | C=C1C(=O)[C@]23[C@H](O)[C@H]1[C@@H](O)[C@H](O)[C@H]2[C@]1(C)CCCC(C)(C)[C@H]1C[C@H]3OC(C)=O | > 10 µM | 7.2 µM | 8.8 µM | > 10 µM | 5.8 µM | 4.7 µM
16 | C=C1C(=O)[C@@]23CC[C@@H]4[C@@](C)(CO)CCC[C@@]4(C)[C@@H]2C[C@H](O)[C@@H]1[C@H]3O | > 10 µM | 4.8 µM | 8.8 µM | > 10 µM | 4 µM | 4 µM
17 | C=C1C(=O)[C@@]23[C@H](O)C[C@@H]4[C@@](C)(CO)[C@@H](O)CC[C@@]4(C)[C@@H]2CC(=O)[C@@H]1[C@H]3O | > 10 µM |  | > 10 µM | > 10 µM | > 10 µM | > 10 µM
18 | C=C1[C@@H]2C[C@H](OC(C)=O)[C@H]3[C@]4(C)[C@@H](OC(C)=O)C[C@H](O)C(C)(C)[C@H]4C(=O)[C@H](OC(C)=O)[C@]3(C2)[C@@H]1O [ADENANTHIN J] | > 10 µM |  | > 10 µM | > 10 µM | > 10 µM | > 10 µM
19 | C=C1[C@@H]2C[C@H](OC(C)=O)[C@H]3[C@]4(C)[C@@H](OC(C)=O)C[C@H](O)C(C)(C)[C@H]4C(=O)[C@H](O)[C@]3(C2)[C@@H]1OC(C)=O [ADENANTHIN K] | > 10 µM |  | > 10 µM | > 10 µM | > 10 µM | > 10 µM
20 | C=C1[C@H]2[C@@H](O)[C@@]3([C@H](O)C[C@@H]4[C@@](C)(CO)CCC[C@@]4(C)[C@@H]3C[C@@H]2O)[C@@H]1OC(C)=O [ALBOPILOSIN B] | > 10 µM |  | > 10 µM | > 10 µM | > 10 µM | > 10 µM
21 | C=C1[C@@H]2C[C@H](OC(C)=O)[C@H]3[C@]4(C)[C@@H](OC(C)=O)C[C@H](O)C(C)(C)[C@H]4C(=O)[C@H](O)[C@]3(C2)[C@@H]1O [NERVONIN E] | > 10 µM |  | > 10 µM | > 10 µM | > 10 µM | > 10 µM
22 | C=C1[C@@H]2C[C@H](O)[C@H]3[C@]4(C)[C@@H](OC(C)=O)C[C@H](O)C(C)(C)[C@H]4[C@@H](OC(C)=O)[C@H](OC(C)=O)[C@]3(C2)[C@@H]1O [NERVONIN G] | > 10 µM |  | > 10 µM | > 10 µM | > 10 µM | > 10 µM
23 | CC(=O)O[C@H]1C(=O)[C@@]2(C)[C@H]([C@H](OC(=O)c3ccccc3)[C@]3(O)C[C@H](OC(=O)[C@H](O)[C@@H](NC(=O)c4ccccc4)c4ccccc4)C(C)=C1C3(C)C)[C@]1(OC(C)=O)CO[C@@H]1C[C@@H]2O [PACLITAXEL] | < 0.008 µM |  | < 0.008 µM | < 0.008 µM | < 0.008 µM | < 0.008 µM
24 | C=C1C(=O)[C@@]23[C@H](O)C[C@@H]4[C@@](C)(CO)CCC[C@@]4(C)[C@@H]2[C@@H](O)C[C@@H]1[C@H]3O [RABDOKUNMIN D] | > 10 µM |  | > 10 µM | > 10 µM | > 10 µM | > 10 µM

From ChEMBL document CHEMBL3233000, “Cytotoxic ent-kaurane diterpenoids from Isodon wikstroemioides” (J Nat Prod, 2014)
